Measurements gathered from unrelated publications.
Each line is one published result; the experiments were not run side by side.

SMILES | method | medium | time | pH | temperature | notes | kinetic solubility
Cc1noc([C@H](Cc2c[nH]cn2)NC(=O)CN(CCCc2ccccc2)CC(=O)O)n1 | – | PBS | 24 h | pH 7.4 | – | – | 198 µM
CC(=O)Nc1cc(Nc2cc(NC3CC3)n3ncc(C#N)c3n2)ccc1N(C)CC1COC1 | shake flask | PBS | 24 h | pH 7.4 | 22 °C | – | 0.2 µg/mL
C=CC(=O)Nc1cc(Nc2nccc(Nc3cc(Cl)c(F)cc3C(C)(C)O)n2)c(OC)cc1N1CC[C@@H](N(C)C)C1 | – | aqueous buffer | – | pH 7.4 | – | – | 616 µM
CN[C@@H]1CCN(c2ccc(Nc3cc(NC4CC4)n4ncc(C#N)c4n3)cc2NC(C)=O)C1 | shake flask | PBS | 24 h | pH 7.4 | 22 °C | – | 64 µg/mL
O=C(O)CN(CCCc1ccccc1)CC(=O)N[C@@H](Cc1c[nH]cn1)C(=O)NCc1ccccc1 | – | PBS | 24 h | pH 7.4 | – | – | 179 µM
CCCCOC(=O)NS(=O)(=O)c1sc(CC(C)C)cc1-c1ccc2c(c1)CN(C(C)=O)C2 | – | aqueous buffer | – | pH 7.4 | 37 °C | – | 30 µM
CC(=O)Nc1cc(Nc2cc(NC3CC3)n3ncc(C#N)c3n2)ccc1N(C)C[C@@H]1CCCN1 | shake flask | PBS | 24 h | pH 7.4 | 22 °C | – | 68 µg/mL
Cc1cc(Nc2ccc(S(F)(F)(F)(F)F)cc2)n2ccnc2n1 | – | PBS | – | pH 6.5 | – | – | 8.9 µM
COc1ccn2c(Nc3ccccc3F)c(-c3ccncn3)nc2c1 | – | aqueous buffer | 24 h | – | – | – | 163 µM
COC(=O)CN(CCCc1ccccc1)CC(=O)N[C@@H](Cc1c[nH]cn1)c1nc(C)no1 | – | PBS | 24 h | pH 7.4 | – | – | 172 µM
O=C1CCC(N2C(=O)c3cccc(NCCCCNC(=O)c4cccc(C#Cc5cc(NC(=O)Nc6ccnc(Cl)c6)ccn5)c4)c3C2=O)C(=O)N1 (stereo not drawn) | – | PBS | 24 h | pH 7.4 | – | – | < 1.56 µM
CCC(=O)Nc1cc(Nc2cc(NC3CC3)n3ncc(C#N)c3n2)ccc1N1CCC[C@@H](NC)C1 | shake flask | PBS | 24 h | pH 7.4 | 22 °C | – | 65 µg/mL
CCOC(=O)NS(=O)(=O)c1sc(CC(C)C)cc1-c1ccc2c(c1)CN(C(C)=O)C2 | – | aqueous buffer | – | pH 7.4 | 37 °C | – | 35 µM
CN[C@@H]1CCCN(c2ccc(Nc3cc(NC4CC4)n4ncc(C#N)c4n3)cc2NC(C)=O)C1 | shake flask | PBS | 24 h | pH 7.4 | 22 °C | – | 52 µg/mL
Cc1cc(Nc2ccc(C(F)(F)F)cc2)c2ccccc2n1 | – | simulated gastric fluid | – | pH 2 | – | acidic | > 330 µM
COC(=O)CN(CC(=O)N[C@@H](Cc1c[nH]cn1)C(=O)OC)Cc1ccccc1 | – | PBS | 24 h | pH 7.4 | – | – | 191 µM
CCOC(=O)NS(=O)(=O)c1sc(CC(C)C)cc1-c1ccc2c(c1)CN(C)C(=O)C2 | – | aqueous buffer | – | pH 7.4 | 37 °C | – | 61 µM
CCn1cc(-c2cc(Cn3ccnc3)cc3c2OCCN([C@H](c2cc(OC)ccn2)C2CC2)C3=O)c(C(F)(F)F)n1 | – | PBS | 1 h | pH 7.4 | – | – | 74 µM
COC(=O)[C@H](Cc1c[nH]cn1)NC(=O)CN(CC(=O)O)Cc1ccccc1 | – | PBS | 24 h | pH 7.4 | – | – | 154 µM
CC(=O)Nc1cc(Nc2cc(NC3CC3)n3ncc(C#N)c3n2)ccc1N(C)C1COC1 | shake flask | PBS | 24 h | pH 7.4 | 22 °C | – | 0.9 µg/mL
CCOC(=O)NS(=O)(=O)c1sc(CC(C)C)cc1-c1ccc2c(c1)CN(C(=O)OCC)C2 | – | aqueous buffer | – | pH 7.4 | 37 °C | – | 58 µM
